Measurements as given in PMC3718025 (Bioconjugate chemistry, 2011).

System: luciferase expression in M21+GL3 cells
Experiment: Luciferase knockdown
Type: cell-based, human
Conditions: 25 nM, no transfection agent; 4 h serum free, then 2% serum to 96 h
Outline: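 M21+GL3 stable clone made by nucleoporation with pGL3-promoter plus pcDNA3.1/hygro (10:1), selected two weeks in 500 μg/ml hygromycin B. siRNA added 4 h at 37°C in serum-free OPTI-MEM, then serum added to 2% and incubated to 96 h total. Lipofectamine 2000-complexed siRNA served as positive control, its medium swapped to DMEM-H with 2% serum. Lysate luminescence read and normalized to total cellular protein.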

Substance: AccGAAAGGucuuAccGGAdTsdTX2 (head to tail) [compound 14]
- reduction in luciferase: 70%
